One test deals with NCI-H460. The test can be described thus: Cytotoxicity against human NCI-H460 cells assessed as growth inhibition after 72 hrs by sulforhodamine B assay. It counts as functional, cell-based. The note with it: NCI-H460, 72 h. Summed up: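 Log-phase NCI-H460 cells seeded, drug added 24 h later, exposed 72 h. Survival read by sulforhodamine B staining. IC50 fitted by curve analysis as the concentration halving cell number relative to untreated controls.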
For orientation: The SRB assay estimates cell density from bound dye.

For test [1], the target named is Heat shock protein HSP 90-alpha (Homo sapiens, UniProt P07900). In words: Displacement of GM-FTC from Hsp90-alpha (unknown origin) after 4 hrs by fluorescence polarization assay.
For test [2], the system named is K562. In words: Cell cycle arrest in human K562 cells assessed as reduction of S phase fraction at 75 uM after 24 hrs by propidium iodide staining-based flow cytometric analysis. It counts as functional. The essentials: (§1)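 K562 cells exposed for 24 h, then washed once in ice-cold PBS. Resuspended at 1×10^6 cells/mL in a hypotonic solution of propidium iodide in 0.1% sodium citrate with 0.03% (v/v) Nonidet P-40 for 30 min. Filtered through nylon cloth, then single-parameter DNA fluorescence histograms read by flow cytometry. Cell-cycle phase distribution obtained by modelling, with untreated cells as control.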

The subject of test [3] is K562. In words: Induction of apoptosis in human K562 cells assessed as hypoploid nuclei accumulated in sub-G0-G1 phase after 72 hrs by propidium iodide staining-based fluorescence microscopic analysis. As to conditions: K562, 72 h.
Test [4] relates to K562. In words: Cell cycle arrest in human K562 cells assessed as accumulation at G1 phase at 75 uM after 24 hrs by propidium iodide staining-based flow cytometric analysis. In kind it is functional. Summed up: as §1
For orientation: Flow cytometry measures light scatter and fluorescence of single cells or particles in a stream.

For test [5], the system named is K562. In words: Cytotoxicity against human K562 cells assessed as growth inhibition after 72 hrs by trypan blue exclusion assay. It counts as functional, cell-based. As to conditions: for IC50: K562, 72 h. The essentials: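 K562 cells, 2×10^5 per well in 1 mL complete medium, exposed to a range of drug concentrations. Cells stained with trypan blue and counted on a hemocytometer; dye-uptaking cells scored nonviable. Viable count expressed as percent of control proliferation; IC50 is the concentration giving 50% growth inhibition. Methods give 48 h incubation, table footnote 72 h exposure.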

Test [6] deals with K562. In words: Cell cycle arrest in human K562 cells assessed as accumulation at G1 phase at 1 uM after 24 hrs by propidium iodide staining-based flow cytometric analysis. It counts as functional. Summed up: as §1
In test [7] the test system is K562. The test can be described thus: Cell cycle arrest in human K562 cells assessed as reduction of S phase fraction at 1 uM after 24 hrs by propidium iodide staining-based flow cytometric analysis. In kind it is functional. Summed up: as §1
Test [8] relates to K562. The test can be described thus: Cell cycle arrest in human K562 cells assessed as reduction of S phase fraction at 10 uM after 24 hrs by propidium iodide staining-based flow cytometric analysis. In kind it is functional. The essentials: as §1
Test [9] concerns K562. In words: Cell cycle arrest in human K562 cells assessed as accumulation at G1 phase at 10 uM after 24 hrs by propidium iodide staining-based flow cytometric analysis. In kind it is functional. The essentials:
as §1

Active and inactive are the calls of the source. No cut-off for these calls is given here.

A word on the IC50: it is the point on the concentration scale where inhibition reaches its midpoint. For orientation: AC50 means the concentration at which the activity in the assay is half-maximal.

`COC(=O)c1noc2c1CN(C(C)=O)CC2`: the IC50 in the test on NCI-H460 is greater than 1000 nM; in [1], greater than 100000 nM.
The corresponding values for `CC(C)c1cc(C(=O)N2CCc3onc(C(=O)NCCN4CCOCC4)c3C2)c(O)cc1O` are 190 nM and 54 nM.
Take `CCNC(=O)c1noc2c1CN(C(=O)c1ccc(O)cc1O)CC2`: the IC50 with NCI-H460 was greater than 20000 nM; in [1], 1200 nM.
As to `CCNC(=O)c1noc2c1CN(C(=O)Nc1cc(C(C)C)c(O)cc1O)CC2`, the IC50 is greater than 1000 nM with NCI-H460 and greater than 100000 nM in test [1].
In the case of `CCNC(=O)c1noc2c1CN(C(=O)c1cc(Cl)c(O)cc1O)CC2`, the results for the IC50 (in the test on NCI-H460; in test [1]; in the test on K562 [5]) were 9700 nM, 110 nM and 32600 nM, respectively. The outcome in the test with K562 [2] and with K562 [4] was Active. Also, in the test with K562 [3], the AC50 is greater than 100000 nM. The “growth inhibition (GI)” value in the test with K562 [5] is “Dose-dependent effect”.
For `CCOC(=O)c1noc2c1CN(C(=O)c1cc(Cl)c(O)cc1O)CC2`, the IC50 in the test with NCI-H460 was greater than 20000 nM; in [1] it was 160 nM.
`CCOC(=O)c1noc2c1CN(C(=O)c1ccc(O)cc1O)CC2`: the IC50 in the test with NCI-H460 was greater than 20000 nM; in [1] it was 3900 nM.
Take `CCNC(=O)c1noc2c1CN(Cc1cc(Cl)c(O)cc1O)CC2`: the IC50 is greater than 20000 nM in the test with NCI-H460 and 1400 nM in test [1].
As for `CC(C)c1cc(C(=O)N2CCc3onc(C(=O)NC4CCCC4)c3C2)c(O)cc1O`, the IC50 in the test with NCI-H460 worked out at 900 nM; in [1] it was 68 nM.
`C=CCNC1=C2C[C@@H](C)C[C@H](OC)[C@H](O)[C@@H](C)/C=C(\C)[C@H](OC(N)=O)[C@@H](OC)/C=C\C=C(/C)C(=O)NC(=CC1=O)C2=O` [TANESPIMYCIN]: the AC50 with K562 [3] is 3100 nM. Besides, the result with K562 [6] and in the test with K562 [7] was Active. Further, the IC50 in the test with K562 [5] came out at 150 nM.
Take `CCNC(=O)c1noc2c1CN(C(=O)c1cc(C(C)C)c(OC(C)=O)cc1OC(C)=O)CC2`: in the test with NCI-H460, the IC50 was determined as 230 nM.
In the case of `CCNC(=O)c1noc2c1CN(C(=O)c1cc(C(C)C)c(O)cc1O)CC2`, the IC50 in the test with NCI-H460 was found to be 450 nM; in test [1] it was 29 nM; in the test on K562 [5], 720 nM. For the same compound, the AC50 in the test with K562 [3] was determined as 5400 nM. For the same compound, the outcome with K562 [8] and in the test with K562 [9] was Active. Moreover, the “growth inhibition (GI)” value in the test with K562 [5] was “Dose-dependent effect”.
With `CCOC(=O)c1noc2c1CN(C(=O)c1cc(C(C)C)c(O)cc1O)CC2`, the IC50 with NCI-H460 is 870 nM; in test [1] it was 100 nM.
As for `CCNC(=O)c1noc2c1CN(C(=O)Nc1cc(Cl)c(O)cc1O)CC2`, the figures for the IC50 (in the test on NCI-H460; in [1]) were greater than 1000 nM and greater than 100000 nM, respectively.
Take `CC(C)c1cc(C(=O)N2CCc3onc(C(=O)NCCCl)c3C2)c(O)cc1O`: the IC50 was 200 nM in the test on NCI-H460 and 34 nM in [1].

The values are drawn from ChEMBL document CHEMBL3232879, “4,5,6,7-Tetrahydro-isoxazolo-[4,5-c]-pyridines as a new class of cytotoxic Hsp90 inhibitors” (Eur J Med Chem, 2014).
